Data on 5 compounds can be found in ChEMBL document CHEMBL1255338, “Differential effects of quinoline antimalarials on endocytosis in Plasmodium falciparum” (2008).

Activity calls are given as the source filed them. The rule behind the calls is not given here.

In assay [1] the test system is Plasmodium falciparum. As to the kind of experiment: Antimalarial activity against early trophozoite-stage Plasmodium falciparum 3D7 infected in erythrocyte assessed as reduction in parasite hemoglobin content at 5 times IC50 after 8 hrs. In kind it is functional.
For assay [2], the system named is Plasmodium falciparum. In words: Antimalarial activity against early trophozoite-stage Plasmodium falciparum 3D7 infected in erythrocyte assessed as reduction in parasite hemoglobin content at 5 times IC50 after 8 hrs in presence of 40 uM protease inhibitor ALLN. In kind it is functional, organism-based.
The subject of assay [3] is Plasmodium falciparum. In words: Antimalarial activity against early trophozoite-stage Plasmodium falciparum 3D7 infected in erythrocyte assessed as reduction in parasite hemoglobin content at 5 times IC50 after 8 hrs in presence of 40 uM protease inhibitor E64. In kind it is functional, organism-based.
Assay [4] concerns Plasmodium falciparum. As to the kind of experiment: Antimalarial activity against schizont-stage Plasmodium falciparum 3D7 infected in erythrocyte assessed as inhibition of horseradish peroxidase(HRP) uptake after 10 hrs by colorimetric peroxidase assay. The format is functional, organism-based. In outline:
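Erythrocytes preloaded with HRP by hypotonic lysis, then infected by incubation with enriched schizont-infected cells. Parasites exposed to quinolines for 10 h, released with saponin, washed, and lysed in Triton X-100. HRP measured colorimetrically with O-phenylenediamine at 450 nm. Significance vs control taken at P < 0.05.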

Assay [5] concerns Plasmodium falciparum. As to the kind of experiment: Antimalarial activity against Plasmodium falciparum 3D7 infected in erythrocyte assessed as reduction in endocytic vesicle content after 8 hrs by immunofluorescence microscopy. The format is functional, organism-based. Put shortly:
(§1)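 Cultures left untreated or given quinoline for 8 h, then parasites freed by saponin lysis, fixed on polylysine-coated coverslips with paraformaldehyde and glutaraldehyde, permeabilized in Triton X-100, and stained with rabbit anti-Hb antiserum and TRITC-conjugated goat anti-rabbit antibody. Hb transport vesicles counted by fluorescence microscopy in 100 randomly chosen parasites per sample; mean per parasite ± SEM.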

Assay [6] has as its system Plasmodium falciparum. As to the kind of experiment: Antimalarial activity against Plasmodium falciparum 3D7 infected in erythrocyte assessed as increase in vesicle content after 8 hrs by immunofluorescence microscopy. In kind it is functional, organism-based. In outline:
as §1

In the case of `OC(c1cc(C(F)(F)F)nc2c(C(F)(F)F)cccc12)C1CCCCN1` (stereo not given) [MEFLOQUINE], the “inhibition (INH)” value in assay [1] is recorded as 83%. Moreover, the inhibition entry in assay [2] and in assay [3] was “inactive” throughout. Further, the inhibition entry in assay [4] and in assay [5] was “Active” in each case.
As for `CCCCN(CCCC)CCC(O)c1cc2c(Cl)cc(Cl)cc2c2cc(C(F)(F)F)ccc12` (stereo not given) [HALOFANTRINE], the “inhibition (INH)” value in assay [1] is listed as 64%. The inhibition entry in assay [2], in assay [3], in assay [4] and in assay [5] was “Active” throughout.
In the case of `CCN(CC)Cc1cc(Nc2ccnc3cc(Cl)ccc23)ccc1O`, the inhibition result in assay [1], in assay [2], in assay [3] and in assay [4] was “inactive” in each case. Also, in assay [6], the inhibition entry is “Active”.
With `CCN(CC)CCCC(C)Nc1ccnc2cc(Cl)ccc12` (stereo not given), the inhibition result in assay [1], in assay [2], in assay [3] and in assay [4] was “inactive” throughout. The inhibition entry in assay [6] was “Active”.
Turning to `C=C[C@H]1CN2CC[C@H]1C[C@H]2[C@H](O)c1ccnc2ccc(OC)cc12` [QUININE], in assay [1], the “inhibition (INH)” value is 84%. The inhibition result in assay [2], in assay [3], in assay [4] and in assay [5] was “Active” in each case.
